These results are taken from ChEMBL document CHEMBL1135820, “A sorbitol dehydrogenase inhibitor of exceptional in vivo potency with a long duration of action: 1-(R)-[4-[4-(4,6-dimethyl[1,3,5]triazin-2-yl)- 2R,6S-dimethylpiperazin-1-yl]pyrimidin-2-yl]ethanol” (J Med Chem, 2002).

The test system of series [1] is Rattus norvegicus. The series is described as follows: Concentration required for […] inhibition of lower sciatic nerve fructose that became elevated in diabetic nerve in streptozotocin diabetic in vivo rat model. The series is classed as functional.
The target in series [2] is T1, Sorbitol dehydrogenase (Rattus norvegicus, UniProt P27867).
T1 sequence (P27867 whole entry): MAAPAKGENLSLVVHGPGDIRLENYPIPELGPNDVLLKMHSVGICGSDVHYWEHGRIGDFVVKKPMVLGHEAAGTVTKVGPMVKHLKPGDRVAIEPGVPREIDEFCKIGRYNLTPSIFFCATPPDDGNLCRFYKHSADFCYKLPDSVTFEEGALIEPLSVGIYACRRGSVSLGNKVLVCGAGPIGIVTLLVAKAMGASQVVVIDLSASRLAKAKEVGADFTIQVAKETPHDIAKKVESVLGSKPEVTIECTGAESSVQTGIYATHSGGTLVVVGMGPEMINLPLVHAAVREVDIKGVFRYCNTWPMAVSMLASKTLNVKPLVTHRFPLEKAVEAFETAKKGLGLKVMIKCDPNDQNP
The series is described as follows: Concentration required for 50% in vitro activity against rat SDH (sorbitol dehydrogenase).

The target of series [3] is T2, Sorbitol dehydrogenase (Homo sapiens, UniProt Q00796).
T2 sequence (Q00796 whole entry): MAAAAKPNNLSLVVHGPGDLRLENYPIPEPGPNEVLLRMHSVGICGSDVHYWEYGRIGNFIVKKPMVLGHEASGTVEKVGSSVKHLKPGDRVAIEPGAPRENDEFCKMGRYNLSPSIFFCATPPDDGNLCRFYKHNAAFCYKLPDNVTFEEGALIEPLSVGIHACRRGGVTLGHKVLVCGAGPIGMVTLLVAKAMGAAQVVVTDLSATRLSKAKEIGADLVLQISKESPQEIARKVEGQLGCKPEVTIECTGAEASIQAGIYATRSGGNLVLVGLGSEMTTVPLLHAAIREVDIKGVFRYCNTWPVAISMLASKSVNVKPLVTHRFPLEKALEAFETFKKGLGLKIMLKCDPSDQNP
The series is described as follows: Concentration required for 50% for in vitro activity against human SDH (sorbitol dehydrogenase).

The species entered for series [4] is Rattus norvegicus. Briefly: % Ability to inhibit lower sciatic nerve fructose that became elevated in diabetic nerve in streptozotocin diabetic rat model at 0.05 mpk. The series is classed as functional. Put shortly:
(§1)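 Chronically diabetic rats were dosed at 0.05 or 1 mg/kg in a chronic test. Sciatic nerve fructose was measured and reported as percent inhibition of the diabetes-induced fructose elevation in sciatic nerve.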

The test system of series [5] is Rattus norvegicus. Briefly: % Ability to inhibit lower sciatic nerve fructose that became elevated in diabetic nerve in streptozotocin diabetic rat model at 1 mg/kg. The series is classed as functional. Put shortly:
as §1

The nature of series [6]: pKa value was reported. The format is physicochemical.
The target in series [7] is T3, Sorbitol dehydrogenase (Rattus norvegicus) (UniProt P27867).
T3 sequence (whole entry): T1 sequence (P27867 whole entry)

The target in series [8] is T2, Sorbitol dehydrogenase. Briefly: Concentration required for 50% in vitro activity against human SDH (sorbitol dehydrogenase).
Series [9] addresses T3, Sorbitol dehydrogenase (Rattus norvegicus). The series is described as follows: In vitro inhibitory activity against rat sorbitol dehydrogenase and concentration that cause 90% inhibition was reported.

Each structure is given as a SMILES string.

In series [1], `Cc1cn(-c2nccc(N3C[C@@H](C)N(c4ccnc([C@@H](C)O)n4)[C@@H](C)C3)n2)cn1` yielded an ED90 of 1 mg/kg. Also, the IC50 worked out at 0.011 µM in series [2] and 0.013 µM in series [3].
Compound `Cc1nc(C)nc(N2C[C@@H](C)N(c3ccnc([C@@H](C)O)n3)[C@@H](C)C2)n1` (stereo in doubt; 16a) had an Ability in series [4] of 56%. Further, the IC50 in series [2] came out at 0.009 µM; in series [3], 0.016 µM.
As to `Cc1nc(CO)nc(N2C[C@@H](C)N(c3ccnc([C@@H](C)O)n3)[C@@H](C)C2)n1`, in series [2], the IC50 came out at 0.02 µM. For the same compound, the Ability in [5] amounted to 65%.
`Cc1cn(-c2nccc(N3C[C@@H](C)N(c4ccnc([C@@H](C)O)n4)[C@@H](C)C3)n2)c(C)n1` had an ED90 in [1] of 1 mg/kg. Further, the IC50 worked out at 0.007 µM in [2] and 0.004 µM in series [3].
The like results for `C[C@@H]1CN(c2ncnc(-c3ccccc3)n2)C[C@H](C)N1c1ccnc([C@@H](C)O)n1` were, in that order, 1 mg/kg, 0.01 µM and 0.007 µM.
In turn, `Cc1nc(C)nc(N2C[C@@H](C)N(c3ccnc([C@@H](C)O)n3)[C@@H](C)C2)n1` (stereo in doubt; 16) [listing 1 of 2 here] returned an ED90 in series [1] of 0.05 mg/kg. The IC50 came to 0.004 µM in [2] and 0.005 µM in series [3]. In [6], this compound yielded a pKa of 6.2.
For the compound `C[C@H](O)c1nccc(N2C[C@@H](C)N(c3ccnc([C@@H](C)O)n3)[C@@H](C)C2)n1`, in series [7], the 90% effect concentration (IC90) stood at 0.031 µM. In addition, the IC50 in series [8] came to 0.01 µM; in [2] it was 0.011 µM. In series [1], this compound displayed an ED90 of 2 mg/kg. Also, the pKa in series [6] worked out at 6.8.
With `Cc1ncnc(N2C[C@@H](C)N(c3ccnc([C@@H](C)O)n3)[C@@H](C)C2)n1`, the ED90 in series [1] was 0.3 mg/kg. Besides, the IC50 came to 0.005 µM in [2] and 0.007 µM in series [3].
In [1], `Cc1nc(-c2ccccc2)nc(N2C[C@@H](C)N(c3ccnc([C@@H](C)O)n3)[C@@H](C)C2)n1` displayed an Ability of 81%. Further, the IC50 is 0.039 µM in series [2] and 0.043 µM in [3].
For the compound `Cc1nc(C)nc(N2C[C@@H](C)N(c3ccnc([C@@H](C)O)n3)[C@@H](C)C2)n1` (stereo in doubt; 16) [listing 2 of 2 here], in series [9], the IC90 is 0.01 µM.
The compound `C[C@H](O)c1nccc(N2[C@H](C)CN(c3ccnc(N4CCN(C)CC4)n3)C[C@@H]2C)n1` showed an IC50 in [2] of 0.032 µM. That is a double-digit nanomolar value.
`C[C@@H]1CN(c2ccnc(N3CCN(C)CC3)n2)C[C@H](C)N1c1ccnc([C@@H](C)O)n1`: the ED90 in series [1] was 1 mg/kg. Moreover, the IC50 is 0.006 µM in series [2] and 0.004 µM in series [3].

What is called IC50 is the concentration that gives 50% inhibition. Higher therefore signals lower potency. As usually defined, the pKa is the negative logarithm of the acid dissociation constant. A low value points to a stronger acid or weaker base. By IC90 is commonly meant the concentration needed for an effect of 90%.
